The text below walks through data of ChEMBL document CHEMBL3351525, “Synthesis of tripeptides containing D-Trp substituted at the indole ring, assessment of opioid receptor binding and in vivo central antinociception” (J Med Chem, 2014).

In data set [1] the target is Kappa-type opioid receptor (Homo sapiens, UniProt P41145). Description: Displacement of [3H]U69593 from human kappa opioid receptor expressed in HEK293 cells by scintillation counting. It counts as cell-based. For orientation: Displacement assays read how much labelled ligand stays bound in the presence of the test substance.
Kappa-type opioid receptor, sequence (P41145 whole entry): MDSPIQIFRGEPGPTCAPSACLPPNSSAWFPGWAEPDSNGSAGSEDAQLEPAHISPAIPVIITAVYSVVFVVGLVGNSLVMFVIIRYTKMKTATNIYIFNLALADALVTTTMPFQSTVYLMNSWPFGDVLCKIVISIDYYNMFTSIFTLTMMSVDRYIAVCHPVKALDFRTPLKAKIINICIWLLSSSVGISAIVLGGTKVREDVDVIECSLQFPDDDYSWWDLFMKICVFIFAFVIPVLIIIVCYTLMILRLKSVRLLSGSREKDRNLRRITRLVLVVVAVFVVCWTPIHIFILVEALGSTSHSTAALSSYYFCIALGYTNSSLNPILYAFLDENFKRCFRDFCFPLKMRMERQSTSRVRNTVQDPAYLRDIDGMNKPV
The test system of data set [2] is Mus musculus. Description: Antinociceptive activity in CD-1 mouse assessed as increase in tail-flick latency period at 20 mg/kg, ip at 15 mins by tail flick test. It counts as functional. Conditions: for MPE: route intraperitoneal. A general note: Thermal pain tests record how soon the animal reacts.
Data set [3] addresses Delta-type opioid receptor (Homo sapiens, UniProt P41143). Kind of data set: Displacement of [3H]diprenorphine from human delta opioid receptor expressed in HEK293 cells by scintillation counting. It counts as cell-based.
For data set [4], the system named is Mus musculus. Description: Antinociceptive activity in CD-1 mouse assessed as increase in tail-flick latency period at 20 mg/kg, ip at 30 mins by tail flick test. The note with it: for MPE: route intraperitoneal. It counts as functional.
In data set [5] the test system is Mus musculus. Kind of data set: Toxicity in icv dosed CD-1 mouse assessed as grooming. It counts as organism-based. The note with it: in vivo, icv_or_intrathecal.
Data set [6] has as its system Mus musculus. Kind of data set: Toxicity in icv dosed CD-1 mouse assessed as locomotor activity. It counts as organism-based. The note with it: in vivo, icv_or_intrathecal.
Data set [7] has as its system Mus musculus. Kind of data set: Toxicity in icv dosed CD-1 mouse assessed as circling behavior. It counts as organism-based. Conditions: in vivo, icv_or_intrathecal.
Data set [8] concerns Mus musculus. Kind of data set: Toxicity in icv dosed CD-1 mouse assessed as straub tail. It counts as organism-based. The note with it: in vivo, icv_or_intrathecal.
Data set [9] has as its target Mu-type opioid receptor (Homo sapiens, UniProt P35372). Kind of data set: Displacement of [3H]DAMGO from human mu opioid receptor expressed in HEK293 cells by scintillation counting. It counts as cell-based.
For data set [10], the system named is Mus musculus. Kind of data set: Antinociceptive activity in ip dosed CD-1 mouse assessed as increase in tail-flick latency period at 30 mins by tail flick test. It counts as functional, organism-based. In outline:
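Tail immersed in 52 ± 0.5 °C water; withdrawal latency measured. Pre-treatment control latency recorded; mice not flicking within 5 s excluded. Vehicle or peptide given ip at 10, 20 or 40 mg/kg. Latency read at 5, 15, 30, 45 and 60 min post-dose, 10 s cutoff. Response expressed as % maximal possible effect (MPE%).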

A short description of data set [11]: Stability in mouse serum assessed as drug degradation after 3 hrs incubation. Conditions: read-out: Drug degradation. It counts as ADME. The method in brief:
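Peptide incubated in mouse serum for 3 h; degradation assessed.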

Data set [12] deals with Mus musculus. Kind of data set: Antinociceptive activity in CD-1 mouse assessed as increase in tail-flick latency period at 40 mg/kg, ip at 30 mins by tail flick test. It counts as functional. The note with it: route intraperitoneal.
The test system of data set [13] is Mus musculus. Description: Antinociceptive activity in icv dosed CD-1 mouse assessed as increase in tail-flick latency period at 10 mins by tail flick test. It counts as functional, organism-based. The method in brief:
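Hot-water (52 ± 0.5 °C) tail-immersion test after icv injection at 2.5, 5 or 10 μg/mouse, compared with vehicle. Withdrawal latency measured with a 10 s cutoff. Response expressed as % maximal possible effect (MPE%).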

In data set [14] the test system is Mus musculus. Kind of data set: Antinociceptive activity in CD-1 mouse assessed as increase in tail-flick latency period at 2.5 microg, icv at 10 mins by tail flick test. It counts as functional.
Data set [15] concerns Mus musculus. Description: Antinociceptive activity in CD-1 mouse assessed as increase in tail-flick latency period at 5 microg, icv at 10 mins by tail flick test. It counts as functional.
Data set [16] relates to Mus musculus. Kind of data set: Antinociceptive activity in CD-1 mouse assessed as increase in tail-flick latency period at 10 microg, icv at 10 mins by tail flick test. It counts as functional.

Active and inactive are the calls of the source. Where a SMILES comes first, the peptide text is derived from it. [ ]: non-standard residue; d: D form.

Mu-type opioid receptor, sequence (P35372 whole entry): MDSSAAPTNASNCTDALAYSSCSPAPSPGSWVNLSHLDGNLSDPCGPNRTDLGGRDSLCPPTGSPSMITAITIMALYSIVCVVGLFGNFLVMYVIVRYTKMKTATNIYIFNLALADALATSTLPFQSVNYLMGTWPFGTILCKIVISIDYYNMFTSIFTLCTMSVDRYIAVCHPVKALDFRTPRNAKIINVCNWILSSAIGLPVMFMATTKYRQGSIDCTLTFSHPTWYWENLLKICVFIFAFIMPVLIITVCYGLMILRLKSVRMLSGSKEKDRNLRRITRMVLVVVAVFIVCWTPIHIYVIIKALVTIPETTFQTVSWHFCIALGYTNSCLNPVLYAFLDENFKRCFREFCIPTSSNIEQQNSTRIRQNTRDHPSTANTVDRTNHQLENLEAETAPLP
Delta-type opioid receptor, sequence (P41143 whole entry): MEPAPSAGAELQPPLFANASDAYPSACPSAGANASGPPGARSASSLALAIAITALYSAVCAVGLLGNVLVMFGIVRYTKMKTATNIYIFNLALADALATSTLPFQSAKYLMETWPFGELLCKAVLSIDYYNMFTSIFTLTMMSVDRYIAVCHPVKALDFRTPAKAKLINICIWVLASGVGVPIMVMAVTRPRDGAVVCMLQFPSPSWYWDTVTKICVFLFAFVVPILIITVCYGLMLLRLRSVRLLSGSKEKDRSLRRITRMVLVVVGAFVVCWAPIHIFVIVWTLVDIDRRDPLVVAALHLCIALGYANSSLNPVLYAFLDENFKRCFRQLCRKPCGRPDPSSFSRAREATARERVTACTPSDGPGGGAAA

A word on the Ki: it is a dissociation constant, usually derived from enzyme kinetics or from competition with a known ligand. With `CC(=O)N[C@H](Cc1c(C)[nH]c2c(Br)cccc12)C(=O)N[C@@H](Cc1ccccc1)C(=O)NCC(N)=O`, the values for the Ki in data set [1], in data set [3] and in data set [9] were above 100000 nM, above 100000 nM and 4.03 nM, respectively. Also, the figures for the MPE in data set [2] and in [4] were 33% and 32%, respectively. The Activity result in data set [5], in [6], in data set [7] and in [8] was “Non-toxic” in each case.

For `CC(=O)N[C@H](Cc1c(C)[nH]c2ccc(Cl)cc12)C(=O)N[C@@H](Cc1ccccc1)C(=O)NCC(N)=O`, the Ki in data set [9] was above 100000 nM.

Regarding `CC(=O)N[C@H](Cc1c[nH]c2ccccc12)C(=O)N[C@@H](Cc1ccccc1)C(N)=O` (Ac-[dW]-Phe-NH2), the outcome in [2] and in data set [4] was inactive. For the same molecule, the Activity result in data set [5], in data set [6], in [7] and in data set [8] was “Non-toxic” each time.

For `CC(=O)N[C@H](Cc1c[nH]c2c(C)cccc12)C(=O)N[C@@H](Cc1ccccc1)C(=O)NCC(N)=O`, the Ki in [9] was above 100000 nM.

Turning to `CC(=O)N[C@H](Cc1c[nH]c2ccccc12)C(=O)N[C@@H](Cc1ccccc1)C(=O)NCC(N)=O` (Ac-[dW]-Phe-Gly-NH2), the MPE turned out to be 19% in [2] and 37% in [4]. The Activity entry in data set [5], in data set [6], in data set [7] and in data set [8] was “Non-toxic” in each case.

In the case of `CC(=O)N[C@H](Cc1c[nH]c2ccc(Br)cc12)C(=O)N[C@@H](Cc1ccccc1)C(=O)NCC(N)=O`, the figures for the Ki in data set [1], in data set [3] and in data set [9] were above 100000 nM, above 100000 nM and 114 nM, respectively.

In data set [9], `CC(=O)N[C@H](Cc1c[nH]c2ccc(F)cc12)C(=O)N[C@@H](Cc1ccccc1)C(=O)NCC(N)=O` showed a Ki above 100000 nM.

Regarding `CC(=O)N[C@H](Cc1c[nH]c2ccc(C)cc12)C(=O)N[C@@H](Cc1ccccc1)C(=O)NCC(N)=O`, the Ki in data set [1] was above 100000 nM; in data set [3], above 100000 nM; in [9], 426 nM.

With `CC(=O)N[C@H](Cc1c[nH]c2ccc([N+](=O)[O-])cc12)C(=O)N[C@@H](Cc1ccccc1)C(=O)NCC(N)=O`, the Activity entry is “Dose-dependent effect” in [10]; “Dose-dependent effect” in data set [13]; “Non-toxic” in [5]; 25% in [14]; “Non-toxic” in data set [6]; “Non-toxic” in [7]. Also, the Activity result is reported as “Non-toxic” in [8], 49% in [15] and 47% in [16]. Besides, the metabolised at 3 h in data set [11] came out at 7%. Besides, the MPE in [12] is 48%. Besides, the Ki in data set [1] is above 100000 nM; in data set [3], above 100000 nM; in data set [9], 51.9 nM.

On to `CC(=O)N[C@H](Cc1c[nH]c2ccc(Cl)cc12)C(=O)N[C@@H](Cc1ccccc1)C(=O)NCC(N)=O`, for which the Ki in [9] was 20.8 nM.

Take `O=C1CNC(=O)[C@H](Cc2ccccc2)NC(=O)[C@@H](Cc2c[nH]c3ccccc23)NC(=O)CNC(=O)[C@H](Cc2ccc(O)cc2)N1`: the metabolised at 3 h in data set [11] is below 10%. The Ki in data set [1] was above 100000 nM; in data set [3], 24 nM; in data set [9] it was 3.6 nM. Moreover, the MPE came to 22% in [2] and 32% in [4]. Moreover, the Activity entry in data set [5], in data set [6], in data set [7] and in [8] was “Non-toxic” in each case.

In the case of `CC(=O)N[C@H](Cc1c(C)[nH]c2ccccc12)C(=O)N[C@@H](Cc1ccccc1)C(=O)NCC(N)=O`, the Ki in data set [1] is above 100000 nM; in data set [3], above 100000 nM; in [9] it was 314 nM.

In data set [9], `CC(=O)N[C@H](Cc1c[nH]c2cc(F)ccc12)C(=O)N[C@@H](Cc1ccccc1)C(=O)NCC(N)=O` registered a Ki of 5.7 nM.

`CC(=O)N[C@H](Cc1c[nH]c2cc(Cl)ccc12)C(=O)N[C@@H](Cc1ccccc1)C(=O)NCC(N)=O` registered a Ki in data set [9] above 100000 nM.

With `CC(=O)N[C@H](Cc1c[nH]c2c(Br)cccc12)C(=O)N[C@@H](Cc1ccccc1)C(=O)NCC(N)=O`, the Ki in data set [1] is above 100000 nM; in data set [3], above 100000 nM; in data set [9] it was 190 nM.
